What follows are compounds tested against Multidrug resistance-associated protein 1 (Homo sapiens, UniProt P33527) (assay: Inhibition of MRP1 in human 2008/MRP1 cells assessed as potentiation of doxorubicin-induced cytotoxicity by measuring cell survival at 2 uM after 5 days by MTS assay relative to control). Settings: 120 h.
Type: cell-based
How it was run: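 2008/MRP1 cells (retroviral human MRP1 transfectant; RPMI 1640, 10% FBS) at 4,000 per well, with 100 nM doxorubicin plus crude, unpurified click products in DMSO: 2 µM in the primary screen, 1 µM in the secondary. Incubated 5 days at 37 °C. MTS/PMS added for 2 h at 37 °C, absorbance read at 490 nm. % survival is relative to wells without DOX or product. Run in triplicate, at least three experiments.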

Multidrug resistance-associated protein 1, sequence (P33527 whole entry): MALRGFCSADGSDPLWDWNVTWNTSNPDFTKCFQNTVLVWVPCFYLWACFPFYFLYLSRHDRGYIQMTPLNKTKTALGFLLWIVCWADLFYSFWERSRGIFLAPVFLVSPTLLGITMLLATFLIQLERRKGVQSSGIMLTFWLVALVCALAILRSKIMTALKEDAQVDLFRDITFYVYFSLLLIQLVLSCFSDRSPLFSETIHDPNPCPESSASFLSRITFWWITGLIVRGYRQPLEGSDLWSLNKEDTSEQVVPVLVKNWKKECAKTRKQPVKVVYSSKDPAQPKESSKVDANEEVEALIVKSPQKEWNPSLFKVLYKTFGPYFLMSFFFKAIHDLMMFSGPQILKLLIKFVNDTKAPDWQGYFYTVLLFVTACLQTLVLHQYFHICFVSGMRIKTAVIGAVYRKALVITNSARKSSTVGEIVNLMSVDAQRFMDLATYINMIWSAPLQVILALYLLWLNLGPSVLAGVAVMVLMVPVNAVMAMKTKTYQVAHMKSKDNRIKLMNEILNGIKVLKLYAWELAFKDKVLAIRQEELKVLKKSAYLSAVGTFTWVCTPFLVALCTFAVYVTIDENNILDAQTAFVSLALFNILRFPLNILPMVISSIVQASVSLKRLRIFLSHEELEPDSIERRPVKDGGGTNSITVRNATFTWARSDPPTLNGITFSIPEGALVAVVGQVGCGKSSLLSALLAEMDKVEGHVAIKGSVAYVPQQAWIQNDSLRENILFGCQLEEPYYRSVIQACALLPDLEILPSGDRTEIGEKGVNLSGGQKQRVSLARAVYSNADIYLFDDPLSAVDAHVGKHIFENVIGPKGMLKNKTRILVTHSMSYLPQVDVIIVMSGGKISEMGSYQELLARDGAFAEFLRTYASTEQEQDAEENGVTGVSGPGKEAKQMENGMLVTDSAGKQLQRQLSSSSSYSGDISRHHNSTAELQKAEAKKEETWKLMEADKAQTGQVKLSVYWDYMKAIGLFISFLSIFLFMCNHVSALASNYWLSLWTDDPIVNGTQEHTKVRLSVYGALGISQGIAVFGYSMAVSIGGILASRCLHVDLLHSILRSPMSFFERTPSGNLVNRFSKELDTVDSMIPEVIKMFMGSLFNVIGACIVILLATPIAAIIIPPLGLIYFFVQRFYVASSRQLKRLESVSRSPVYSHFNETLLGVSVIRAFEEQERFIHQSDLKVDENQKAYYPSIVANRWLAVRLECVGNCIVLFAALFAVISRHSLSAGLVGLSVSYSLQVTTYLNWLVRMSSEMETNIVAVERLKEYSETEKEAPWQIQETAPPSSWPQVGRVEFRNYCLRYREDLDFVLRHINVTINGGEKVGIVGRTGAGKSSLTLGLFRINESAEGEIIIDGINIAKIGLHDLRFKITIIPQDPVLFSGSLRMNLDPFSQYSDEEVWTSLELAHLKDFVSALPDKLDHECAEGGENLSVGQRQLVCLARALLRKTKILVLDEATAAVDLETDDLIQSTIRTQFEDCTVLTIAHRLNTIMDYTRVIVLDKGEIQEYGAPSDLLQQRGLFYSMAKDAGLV

Question: How did the Survival turn out when `COc1cccc(COc2c(-c3ccc(OCCOCCn4cc(CN(Cc5cn(CCOCCOc6ccc(-c7oc8ccccc8c(=O)c7OCc7cccc(OC)c7)cc6)nn5)Cc5cn(CCOCCOc6ccc(-c7oc8ccccc8c(=O)c7OCc7cccc(OC)c7)cc6)nn5)nn4)cc3)oc3ccccc3c2=O)c1` was run?
Answer: 86%

Question: Which Survival does the source give for `O=c1c(OCc2ccccc2)c(-c2ccc(OCCOCCOCCn3cc(CNc4ccccc4)nn3)cc2)oc2ccccc12` here?
Answer: 87%

Question: `O=c1cc(-c2ccc(OCCCc3cn(CCOCCOc4ccc(-c5oc6ccccc6c(=O)c5OCc5ccccc5)cc4)nn3)cc2)oc2cc(F)ccc12` was tested. Which Survival did it give?
Answer: 60%

Question: `CCc1ccc(O)c(C(=O)/C=C/c2ccc(OCCCCc3cn(CCOCCOCCOc4ccc(-c5cc(=O)c6ccccc6o5)cc4)nn3)cc2)c1` was tested. Which Survival did it give?
Answer: 60%

Question: How did the Survival turn out when `Cc1ccc(O)c(C(=O)/C=C/c2ccc(OCCCCc3cn(CCOCCOc4ccc5c(=O)cc(-c6ccccc6)oc5c4)nn3)cc2)c1` was run?
Answer: 73%

Question: How did the Survival turn out when `O=c1cc(-c2ccc(OCCOCCn3cc(CN(Cc4cn(CCOCCOc5ccc(-c6cc(=O)c7cc(F)ccc7o6)cc5)nn4)Cc4cn(CCOCCOc5ccc(-c6cc(=O)c7cc(F)ccc7o6)cc5)nn4)nn3)cc2)oc2ccc(F)cc12` was run?
Answer: 76%

Question: For `O=c1cc(-c2ccc(OCCOCCOCCn3cc(-c4cccc(-c5cn(CCOCCOCCOc6ccc(-c7cc(=O)c8cc(F)ccc8o7)cc6)nn5)c4)nn3)cc2)oc2ccc(F)cc12`, which Survival is on record?
Answer: 72%

Question: For `O=c1cc(-c2ccc(OCCOCCn3cc(CN(Cc4cn(CCOCCOc5ccc(-c6cc(=O)c7ccccc7o6)cc5)nn4)Cc4cn(CCOCCOc5ccc(-c6cc(=O)c7ccccc7o6)cc5)nn4)nn3)cc2)oc2ccccc12`, which Survival is on record?
Answer: 82%

Question: With `COc1cccc(COc2c(-c3ccc(OCCOCCn4cc(CCCOc5ccc(-c6cc(=O)c7ccccc7o6)cc5)nn4)cc3)oc3ccccc3c2=O)c1` as the compound, how does the Survival read?
Answer: 68%

Question: With `O=C1c2ccccc2C(=O)N1CCc1cn(CCOCCOc2cccc(-c3oc4ccccc4c(=O)c3OCc3ccccc3)c2)nn1` as the compound, how does the Survival read?
Answer: 62%

Question: Which Survival does the source give for `[N-]=[N+]=NCCOCCOc1ccc(-c2cc(=O)c3cc(F)ccc3o2)cc1` here?
Answer: 90%

Question: With `O=c1c(OCc2ccccc2)c(-c2ccc(OCCOCCn3cc(-c4ccc(-c5cn(CCOCCOc6ccc(-c7oc8ccccc8c(=O)c7OCc7ccccc7)cc6)nn5)cc4)nn3)cc2)oc2ccccc12` as the compound, how does the Survival read?
Answer: 82%

Question: `CCc1ccc(O)c(C(=O)/C=C/c2ccc(OCCCCc3cn(CCOc4cccc5c(=O)cc(-c6ccccc6)oc45)nn3)cc2)c1` was tested. Which Survival did it give?
Answer: 86%

Question: Which Survival does the source give for `Cc1ccc(C(=O)/C=C/c2ccc(OCCCCc3cn(CCOCCOCCOc4ccc5c(=O)cc(-c6ccccc6)oc5c4)nn3)cc2)c(O)c1` here?
Answer: 72%

Question: For `O=c1cc(-c2ccccc2)oc2cc(OCCCCc3cn(CCOc4cccc5c(=O)cc(-c6ccccc6)oc45)nn3)ccc12`, which Survival is on record?
Answer: 60%

Question: With `CN(CCN(C)Cc1cn(CCOc2ccc3occ(-c4ccccc4)c(=O)c3c2)nn1)Cc1cn(CCOc2ccc3c(=O)cc(-c4ccccc4)oc3c2)nn1` as the compound, how does the Survival read?
Answer: 90%

Question: Which Survival does the source give for `CN(CCN(C)Cc1cn(CCOCCOc2cccc(-c3oc4ccccc4c(=O)c3OCc3ccccc3)c2)nn1)Cc1cn(CCOCCOc2cccc(-c3oc4ccccc4c(=O)c3OCc3ccccc3)c2)nn1` here?
Answer: 83%

Question: How did the Survival turn out when `O=c1c(OCc2ccccc2)c(-c2cccc(OCCOCCn3cc(-c4ccc(-c5cn(CCOCCOc6cccc(-c7oc8ccccc8c(=O)c7OCc7ccccc7)c6)nn5)cc4)nn3)c2)oc2ccccc12` was run?
Answer: 82%

Question: For `O=c1c(OCc2ccccc2)c(-c2ccc(OCCOCCn3cc(CN4CCN(Cc5cn(CCOCCOc6ccc(-c7oc8ccccc8c(=O)c7OCc7ccccc7)cc6)nn5)CC4)nn3)cc2)oc2ccccc12`, which Survival is on record?
Answer: 58%

Question: For `Cc1ccc2oc(-c3ccc(OCCOCCOCCn4cc(CCCCOc5ccc(C=O)cc5)nn4)cc3)cc(=O)c2c1`, which Survival is on record?
Answer: 72%

Question: `O=Cc1ccc(OCCCCc2cn(CCOCCOc3ccc(-c4oc5ccccc5c(=O)c4OCc4ccccc4)cc3)nn2)cc1` was tested. Which Survival did it give?
Answer: 59%

Question: For `O=C(/C=C/c1ccc(OCCCCc2cn(CCOCCOc3ccc(-c4oc5ccccc5c(=O)c4OCc4ccccc4)cc3)nn2)cc1)c1ccccc1O`, which Survival is on record?
Answer: 72%

Question: For `C#CCN(C)CCN(C)CC#C`, which Survival is on record?
Answer: 87%

Question: For `COCOc1cc(OCc2ccccc2)c2c(=O)cc(-c3ccc(OCCCc4cn(CCOCCOCCOc5ccc6c(=O)cc(-c7ccccc7)oc6c5)nn4)cc3)oc2c1`, which Survival is on record?
Answer: 76%

— ChEMBL document CHEMBL4257575, “Discovery of Novel Flavonoid Dimers To Reverse Multidrug Resistance Protein 1 (MRP1, ABCC1) Mediated Drug Resistance in Cancers Using a High Throughput Platform with "Click Chemistry"” (J Med Chem, 2018)
